Experimental data: ChEMBL document CHEMBL4706589, “Discovery of 5-bromo-4-phenoxy-N-phenylpyrimidin-2-amine derivatives as novel ULK1 inhibitors that block autophagy and induce apoptosis in non-small cell lung cancer” (Eur J Med Chem, 2020)

How the values were obtained:
[1] = biological target: T1, Serine/threonine-protein kinase ULK1 (Homo sapiens) (UniProt O75385); test: Inhibition of recombinant human ULK1 at 10 uM preincubated for 60 mins followed by substrate addition and measured after 30 mins by ADP-glo assay; details: time 90.0 min
T1 sequence (whole entry): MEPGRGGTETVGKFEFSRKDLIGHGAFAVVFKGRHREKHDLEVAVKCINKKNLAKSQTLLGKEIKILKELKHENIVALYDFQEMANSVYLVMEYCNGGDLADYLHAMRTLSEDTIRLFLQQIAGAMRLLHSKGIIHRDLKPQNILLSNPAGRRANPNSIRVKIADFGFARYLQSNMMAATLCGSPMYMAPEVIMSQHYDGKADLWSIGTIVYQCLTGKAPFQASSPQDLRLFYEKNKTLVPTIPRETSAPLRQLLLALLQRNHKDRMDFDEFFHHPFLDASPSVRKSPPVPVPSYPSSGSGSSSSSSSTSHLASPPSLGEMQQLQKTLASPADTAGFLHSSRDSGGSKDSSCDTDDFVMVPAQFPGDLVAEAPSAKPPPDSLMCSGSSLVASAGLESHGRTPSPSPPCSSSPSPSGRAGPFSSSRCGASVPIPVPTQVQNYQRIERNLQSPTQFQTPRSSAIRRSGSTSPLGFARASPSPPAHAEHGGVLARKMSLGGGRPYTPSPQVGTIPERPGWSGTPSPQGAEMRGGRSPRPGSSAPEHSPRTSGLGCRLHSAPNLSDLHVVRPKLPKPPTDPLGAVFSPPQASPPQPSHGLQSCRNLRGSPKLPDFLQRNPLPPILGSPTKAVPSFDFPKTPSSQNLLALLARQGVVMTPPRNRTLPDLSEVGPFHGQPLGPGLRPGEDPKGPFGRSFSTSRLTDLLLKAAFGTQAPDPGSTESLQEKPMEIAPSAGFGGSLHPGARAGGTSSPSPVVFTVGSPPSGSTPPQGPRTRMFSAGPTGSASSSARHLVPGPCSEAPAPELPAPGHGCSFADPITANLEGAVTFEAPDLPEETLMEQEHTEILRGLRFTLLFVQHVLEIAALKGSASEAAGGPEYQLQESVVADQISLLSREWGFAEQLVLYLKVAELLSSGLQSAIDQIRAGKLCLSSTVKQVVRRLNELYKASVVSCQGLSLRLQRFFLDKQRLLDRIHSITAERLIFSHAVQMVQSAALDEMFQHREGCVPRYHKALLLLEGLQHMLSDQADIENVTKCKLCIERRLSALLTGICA
Outline: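 Recombinant ULK1 activity was measured by ADP-Glo luminescence of ADP formed, in 40 mM Tris pH 7.5, 20 mM MgCl₂, 0.1 mg/ml BSA and […]. After the kinase reaction, plates were mixed 2 min and held 40 min at room temperature. Detection reagent was then added for 30 min at room temperature before luminescence was read.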

[2] = test system: A549; test: Antiproliferative activity against human A549 cells assessed as reduction in cell viability after 24 hrs by MTT assay; format: functional, cell-based; details: A549, 24 h
Outline: (§1)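 Cells seeded at 5.5 × 10⁴ cells/mL in 96-well plates and grown 24 h before exposure to graded compound concentrations. Viability read by MTT after 24 h. A549, MCF-7 and MDA-MB-468 were kept in DMEM with 10% FBS under 5% CO₂; HL60 and U937 in RPMI 1640 with 10% FBS. IC50 taken as mean of triplicate tests.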

[3] = test system: MDA-MB-468; test: Antiproliferative activity against human MDA-MB-468 cells assessed as reduction in cell viability after 24 hrs by MTT assay; format: functional, cell-based; details: MDA-MB-468, 24 h; outline: as §1
[4] = test system: U-937; test: Antiproliferative activity against human U937 cells assessed as reduction in cell viability after 24 hrs by MTT assay; format: functional, cell-based; details: U-937, 24 h; outline: as §1
[5] = test system: HL-60; test: Antiproliferative activity against human HL60 cells assessed as reduction in cell viability after 24 hrs by MTT assay; format: functional, cell-based; details: HL-60, 24 h; outline: as §1
[6] = test system: MCF7; test: Antiproliferative activity against human MCF-7 cells assessed as reduction in cell viability after 24 hrs by MTT assay; format: functional, cell-based; details: MCF7, 24 h; outline: as §1

inhibition [1] | IC50 [2] | IC50 [3] | IC50 [4] | IC50 [5] | IC50 [6] | SMILES
16.3% | 48.7 µM | > 50 µM | > 50 µM | > 50 µM | > 50 µM | Cc1cccc(Nc2ncc(Br)c(Oc3ccc(OCc4ccccc4)cc3)n2)c1
84% | 7.14 µM | 19.4 µM | 14.1 µM | 17.5 µM | 26.5 µM | CNC(=O)c1ccccc1Oc1nc(Nc2cccc(C(C)C)c2)ncc1Br
3.78% | 43.9 µM | > 50 µM | > 50 µM | > 50 µM | > 50 µM | Cc1cccc(Nc2ncc(Br)c(Oc3cc(Cl)cc(Cl)c3)n2)c1
49.3% | 13.9 µM | 29.2 µM | 19.4 µM | 15.5 µM | 26.8 µM | Cc1cccc(Nc2ncc(Br)c(Oc3cccc(F)c3)n2)c1
17.7% | 29.7 µM | 45.8 µM | > 50 µM | > 50 µM | > 50 µM | COc1cc(Nc2nccc(NCCCN)n2)cc(OC)c1OC
22.2% | > 50 µM | > 50 µM | > 50 µM | > 50 µM | > 50 µM | CNC(=O)c1ccccc1Oc1nc(Nc2ccc3c(c2)OCO3)ncc1Br
21.6% | > 50 µM | > 50 µM | > 50 µM | > 50 µM | > 50 µM | CNC(=O)c1ccccc1Oc1nc(Nc2ccc(C(F)(F)F)cc2)ncc1Br
38.2% | 27.3 µM | 40.7 µM | 49.6 µM | 32.3 µM | 44.7 µM | CNC(=O)c1ccccc1Oc1nc(Nc2ccc(C)cc2C)ncc1Br
17.8% | 38.1 µM | > 50 µM | > 50 µM | > 50 µM | > 50 µM | CNC(=O)c1ccccc1Oc1nc(Nc2ccc(Cl)cc2F)ncc1Br
50.5% | 6.23 µM | 17.8 µM | 24.3 µM | 16.2 µM | 18.2 µM | CNC(=O)c1ccccc1Oc1nc(Nc2cccc(OC)c2)ncc1Br
32.3% | 39.6 µM | > 50 µM | 39.9 µM | 43.4 µM | > 50 µM | COc1cc(Nc2ncc(I)c(NCCCN)n2)cc(OC)c1OC
73.7% | 6.1 µM | 18.6 µM | 15.9 µM | 16.2 µM | 16.6 µM | CNC(=O)c1ccccc1Oc1nc(Nc2cccc(C)c2)ncc1Br
44.9% | 16.9 µM | 32.3 µM | 22 µM | 21.6 µM | 32.7 µM | CCN(CC)CCNc1nc(Nc2cc(OC)c(OC)c(OC)c2)ncc1I
27.4% | 35.5 µM | > 50 µM | > 50 µM | > 50 µM | > 50 µM | CNC(=O)c1ccccc1Oc1nc(Nc2ccccc2F)ncc1Br
38.8% | 28.3 µM | 32.8 µM | 45.5 µM | 44 µM | 57.8 µM | CNC(=O)c1ccccc1Oc1nc(Nc2cccc(C(F)(F)F)c2)ncc1Br
40.1% | 23.5 µM | 36.6 µM | > 50 µM | 39.7 µM | > 50 µM | CNC(=O)c1ccccc1Oc1nc(Nc2ccc(Br)cc2)ncc1Br
12.5% | 51 µM | > 50 µM | > 50 µM | > 50 µM | > 50 µM | O=[N+]([O-])c1ccc(Oc2nc(Nc3ccc(Br)cc3)ncc2Br)c(F)c1
13.4% | 46.4 µM | > 50 µM | > 50 µM | > 50 µM | > 50 µM | CCN(CC)CCNc1ccnc(Nc2cc(OC)c(OC)c(OC)c2)n1
25.7% | 10.3 µM | 31.3 µM | 18.6 µM | 14.7 µM | 19.1 µM | Cc1cccc(Nc2ncc(Br)c(Oc3ccc(Br)cc3)n2)c1
 | 6.78 µM | 18.4 µM | 25.1 µM | 18.9 µM | 26.2 µM | CNC(=O)c1ccccc1Oc1nc(Nc2cc(OC)c(OC)c(OC)c2)ncc1Br
15.7% | 37.6 µM | > 50 µM | 43.1 µM | > 50 µM | > 50 µM | O=[N+]([O-])c1ccc(Oc2nc(Nc3ccc(Cl)cc3)ncc2Br)c(F)c1
75.7% | 20.3 µM | 31.4 µM | 38.6 µM | 34.7 µM | 39.1 µM | CCOc1ccccc1Oc1nc(Nc2cccc(C)c2)ncc1Br
40.2% | 24.6 µM | 36.7 µM | 51.2 µM | 38.7 µM | > 50 µM | Cc1cccc(Nc2ncc(Br)c(Oc3cccc([N+](=O)[O-])c3)n2)c1
19.2% | 40.5 µM | > 50 µM | 52.1 µM | > 50 µM | > 50 µM | CNC(=O)c1ccccc1Oc1nc(Nc2ccccc2OC)ncc1Br
62.7% | 10.6 µM | 31.9 µM | 49 µM | 38.7 µM | 42.5 µM | CNC(=O)c1ccccc1Oc1nc(Nc2cccc(Br)c2)ncc1Br
